Measurements: ChEMBL document CHEMBL1641579, “Synthesis and biological evaluation of 7-substituted-1-(3-bromophenylamino)isoquinoline-4-carbonitriles as inhibitors of myosin light chain kinase and epidermal growth factor receptor” (Bioorg Med Chem, 2011)

How the values were obtained:
NCI-H661 = experiment: Growth inhibition of human NCI-H661 cells assessed as ATP level after 96 hrs by CellTiter-Glo assay; assay type: functional; conditions: NCI-H661, 96 h
[1] = Growth inhibition of human HCC827 cells assessed as ATP level after 96 hrs by CellTiter-Glo assay; assay type: functional; conditions: HCC827, 96 h
How it was run: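 NSCLC lines maintained as in earlier work and authenticated by mutational analysis and SNP arrays. Cells were plated in 384-well format and allowed 24 h before compound addition as 10 threefold serial dilutions (DMSO stocks). After 96 h, viability was read as cellular ATP by CellTiter-Glo. GI50 was fitted with an R package.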

GI50 (NCI-H661): 14 µM
SMILES: CN(C)C/C=C/C(=O)Nc1ccc2c(C#N)cnc(Nc3cccc(Br)c3)c2c1
GI50 [1]: 14.3 µM
